In ChEMBL document CHEMBL3865809, “2-Indolylmethylenebenzofuranones as first effective inhibitors of ABCC2” (Eur J Med Chem, 2016):

Experiments:
[1] = target: T1, ATP-binding cassette sub-family C member 2 (Homo sapiens, UniProt Q92887); assay: Inhibition of ABCC2 (unknown origin) expressed in MDCK2 cells assessed as inhibition of calcein-AM efflux at 5 uM measured after 30 mins in presence of ABCB1 inhibitor GF120918 and ABCC1 inhibitor MK-571 by flow cytometry; assay type: cell-based; conditions: mdck-ii, 0.5 h
T1 sequence (Q92887 whole entry): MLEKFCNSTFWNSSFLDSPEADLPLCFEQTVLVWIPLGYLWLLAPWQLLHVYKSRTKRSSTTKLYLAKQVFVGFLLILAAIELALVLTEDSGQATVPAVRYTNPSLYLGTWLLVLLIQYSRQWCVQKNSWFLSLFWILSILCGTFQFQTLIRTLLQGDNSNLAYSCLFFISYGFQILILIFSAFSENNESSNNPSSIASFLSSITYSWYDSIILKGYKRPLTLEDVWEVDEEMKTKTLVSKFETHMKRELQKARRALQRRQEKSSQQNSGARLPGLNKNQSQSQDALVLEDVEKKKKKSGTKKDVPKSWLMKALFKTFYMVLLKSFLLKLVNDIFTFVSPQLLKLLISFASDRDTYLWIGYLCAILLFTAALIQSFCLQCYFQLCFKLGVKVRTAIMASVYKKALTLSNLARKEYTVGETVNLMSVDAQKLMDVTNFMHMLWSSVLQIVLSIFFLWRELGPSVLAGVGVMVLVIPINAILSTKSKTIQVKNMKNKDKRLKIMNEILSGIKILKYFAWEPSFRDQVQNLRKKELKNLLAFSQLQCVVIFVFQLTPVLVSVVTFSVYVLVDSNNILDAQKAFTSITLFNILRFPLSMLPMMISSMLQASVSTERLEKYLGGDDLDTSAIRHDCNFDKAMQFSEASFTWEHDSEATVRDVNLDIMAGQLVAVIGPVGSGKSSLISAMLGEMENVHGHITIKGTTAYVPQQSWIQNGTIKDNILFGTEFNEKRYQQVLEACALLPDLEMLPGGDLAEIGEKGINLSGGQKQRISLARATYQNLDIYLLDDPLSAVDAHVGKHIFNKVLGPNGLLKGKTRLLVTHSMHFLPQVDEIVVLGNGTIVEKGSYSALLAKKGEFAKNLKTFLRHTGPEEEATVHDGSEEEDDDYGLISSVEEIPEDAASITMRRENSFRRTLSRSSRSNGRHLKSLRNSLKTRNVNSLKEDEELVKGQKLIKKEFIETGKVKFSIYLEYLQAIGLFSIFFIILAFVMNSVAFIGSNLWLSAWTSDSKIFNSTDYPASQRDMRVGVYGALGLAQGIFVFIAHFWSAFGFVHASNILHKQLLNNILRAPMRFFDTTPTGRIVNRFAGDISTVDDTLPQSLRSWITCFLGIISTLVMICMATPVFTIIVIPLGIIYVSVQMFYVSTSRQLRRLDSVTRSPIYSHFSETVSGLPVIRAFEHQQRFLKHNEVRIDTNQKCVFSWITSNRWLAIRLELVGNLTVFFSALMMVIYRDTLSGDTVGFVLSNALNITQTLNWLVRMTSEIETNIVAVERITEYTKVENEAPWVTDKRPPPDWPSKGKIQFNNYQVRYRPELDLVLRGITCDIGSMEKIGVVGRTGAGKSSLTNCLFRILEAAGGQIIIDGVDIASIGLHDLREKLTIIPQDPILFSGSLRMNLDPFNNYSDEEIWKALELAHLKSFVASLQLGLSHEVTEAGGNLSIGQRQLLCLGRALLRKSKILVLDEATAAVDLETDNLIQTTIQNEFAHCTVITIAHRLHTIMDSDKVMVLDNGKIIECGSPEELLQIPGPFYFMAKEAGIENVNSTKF
Procedure, shortened: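 Parental and ABCC2-transfected MDCKII cells were seeded at 3 × 10³ cells/well and grown 48 h at 37 °C in 5% CO2. They were then loaded with 25 nM calcein-AM in the presence of GF120918 and […] MK-571. Intracellular fluorescence was read by flow cytometry in the 525/50 nm channel, collecting ≥5000 events.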

[2] = target: T1, ATP-binding cassette sub-family C member 2; assay: Inhibition of ABCC2 (unknown origin) expressed in human Flp-InTM-293 cells assessed as inhibition of calcein-AM efflux at 5 uM measured after 30 mins in presence of ABCB1 inhibitor GF120918 and ABCC1 inhibitor MK-571 by flow cytometry; assay type: cell-based; conditions: 0.5 h
Procedure, shortened: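 A confirmatory calcein-AM efflux assay was run the same way in Flp-In-293 cells stably transfected with ABCC2 (pcDNA5-FRT-ABCC2 plus pOG44, by electroporation) and in parental Flp-In-293 cells. Fluorescence was read by flow cytometry, with % inhibition computed against the parental line.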

[3] = target: T1, ATP-binding cassette sub-family C member 2; assay: Inhibition of ABCC2 (unknown origin) expressed in MDCK2 cells assessed as inhibition of calcein-AM efflux measured after 30 mins in presence of ABCB1 inhibitor GF120918 and ABCC1 inhibitor MK-571 by flow cytometry; assay type: cell-based, MDCK-II
[4] = Cytotoxicity against MDCK2 cells expressing ABCC2 measured after 72 hrs by MTT assay; assay type: toxicity, cell-based, Canis lupus familiaris, MDCK-II; conditions: dog
Procedure, shortened: (§1)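 MTT assay in parental and ABCC2-transfected MDCKII cells. Cells were seeded so that they stayed below confluence over 72 h at 37 °C, then exposed to compound from […] for 72 h. MTT at 5 mg/mL was added for 3 h. Formazan was dissolved in DMSO/isopropanol 1:1, and A570 was read and corrected at 690 nm. Mean ± SD of at least three independent experiments; DMSO-only controls run in parallel.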

[5] = Cytotoxicity against wild-type MDCK2 cells measured after 72 hrs by MTT assay; assay type: toxicity, cell-based, Canis lupus familiaris, MDCK-II; conditions: dog; procedure, shortened: as §1

Structure (SMILES)	inhibition (INH) [1]	inhibition (INH) [2]	IC50 [3] [µM]	IC50 at 72 h [4] [µM]	IC50 at 72 h [5] [µM]
CCCCn1c(/C=C2\Oc3cc(O)cc(O)c3C2=O)c(C)c2ccccc21	Active	Active	8.2		
O=C1/C(=C/c2cn(Cc3cccc(Br)c3)c3ccccc23)Oc2cc(O)cc(O)c21	Active	Active	14.4		
O=C1/C(=C/c2cn(Cc3ccccc3)c3ccccc23)Oc2cc(O)cc(O)c21	Active	Active	12.2		
O=C1/C(=C/c2cn(CC3CCCCC3)c3ccccc23)Oc2cc(O)cc(O)c21	Active	Active	10.5		
COc1cccc(Cn2cc(/C=C3\Oc4cc(O)cc(O)c4C3=O)c3ccccc32)c1	Active	Active	17.5		
CC(C)=CCn1cc(/C=C2\Oc3cc(O)cc(O)c3C2=O)c2ccccc21	Active	Active	10.6		
CCCCn1c(C)c(/C=C2\Oc3cc(O)cc(O)c3C2=O)c2ccccc21	Active	Active	11.4		
COc1ccc2c(c1)c(/C=C1\Oc3cc(O)cc(O)c3C1=O)cn2CC1CCCCC1	Active	Active	4.1	> 50	> 50
Cn1c(/C=C2\Oc3cc(O)cc(O)c3C2=O)cc2ccccc21	Active	Active	11.1		
CCCCn1c(/C=C2\Oc3cc(O)cc(O)c3C2=O)cc2ccccc21	Active	Active	9		

More lines, main results first:

inhibition (INH) [1]	inhibition (INH) [2]	IC50 [3] [µM]	Structure (SMILES)	IC50 at 72 h [4] [µM]	IC50 at 72 h [5] [µM]
Active	Active	15.4	CCCCn1cc(/C=C2\Oc3cc(O)cc(O)c3C2=O)c2cc(Br)ccc21		
Active	Active	6.3	CCCCn1cc(/C=C2\Oc3cc(O)cc(O)c3C2=O)c2cccc(OC)c21		
Active	Active	15.8	O=C1/C(=C/c2cn(CC3CCCCC3)c3ccc(Br)cc23)Oc2cc(O)cc(O)c21		
Active	Active	17.8	CCn1cc(/C=C2\Oc3cc(O)cc(O)c3C2=O)c2cc(Br)ccc21		
Active	Active	4.5	CCCCn1cc(/C=C2\Oc3cc(O)cc(O)c3C2=O)c2cccc(C)c21	> 50	> 50
Active	Active	4.8	CCCCn1cc(/C=C2\Oc3cc(O)cc(O)c3C2=O)c2cc(C)ccc21	> 50	> 50
Active	Active	13.9	CCCCn1cc(/C=C2\Oc3cc(O)cc(O)c3C2=O)c2cc(OC)ccc21		
Active	Active	7.3	COc1ccc2c(c1)c(/C=C1\Oc3cc(O)cc(O)c3C1=O)cn2Cc1cccc(Br)c1		
Active	Active	4.5	Cn1cc(/C=C2\Oc3cc(O)cc(O)c3C2=O)c2cc(Br)ccc21	> 50	> 50
